In test [1] the target is T1, Aromatase (Homo sapiens, UniProt P11511).
T1 sequence (P11511 whole entry): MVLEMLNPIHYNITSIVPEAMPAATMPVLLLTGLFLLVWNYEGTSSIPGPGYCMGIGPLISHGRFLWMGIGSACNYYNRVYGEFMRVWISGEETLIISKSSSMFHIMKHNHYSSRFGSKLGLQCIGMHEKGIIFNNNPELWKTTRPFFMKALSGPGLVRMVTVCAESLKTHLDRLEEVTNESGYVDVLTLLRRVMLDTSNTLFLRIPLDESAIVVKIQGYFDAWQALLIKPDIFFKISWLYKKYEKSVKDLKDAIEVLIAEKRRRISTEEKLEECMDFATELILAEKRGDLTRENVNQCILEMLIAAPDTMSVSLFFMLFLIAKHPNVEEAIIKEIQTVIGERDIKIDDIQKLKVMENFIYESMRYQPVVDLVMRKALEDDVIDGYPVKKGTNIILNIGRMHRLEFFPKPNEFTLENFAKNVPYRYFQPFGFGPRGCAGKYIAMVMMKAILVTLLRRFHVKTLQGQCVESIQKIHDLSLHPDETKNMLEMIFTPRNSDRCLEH
As to the kind of experiment: Inhibition of Cytochrome P450 19A1 at 1.25 uM. In outline:
(§1)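 Aromatase source was lyophilized human placental microsomes, measured by tritiated water release. The substrate was 0.25 μM [1-³H]androstenedione (83% of the tritium in the β position), about 5 times the Km for this enzyme preparation. Inhibitor was tested at 0.25 μM or 1.25 μM with buffer and cofactors for 15 min. Ethyl acetate stopped the reaction.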

Test [2] has as its target T1, Aromatase. Description: Inhibition of Cytochrome P450 19A1 at 0.25 uM. In a few lines:
as §1

SMILES strings stand for the structures.

Here are results for 13 molecules from ChEMBL document CHEMBL1123018, “7 alpha-substituted derivatives of androstenedione as inhibitors of estrogen biosynthesis” (J Med Chem, 1985).

Regarding `C[C@]12CCC(=O)C=C1C[C@@H](Sc1ccc(F)cc1)[C@@H]1[C@@H]2CC[C@]2(C)C(=O)CC[C@@H]12`, the inhibition at 1.25 µM against Aromatase [1] stood at 74.1%. This molecule came in with an inhibition at 0.25 µM at Aromatase [2] of 55.3%.
For `C[C@]12CCC(=O)C=C1C[C@@H](Sc1ccc(N)cc1)[C@@H]1[C@@H]2CC[C@]2(C)C(=O)CC[C@@H]12`, in that order: 85% and 51.6%.
For `C[C@]12CCC(=O)C=C1C[C@@H](Sc1ccc(I)cc1)[C@@H]1[C@@H]2CC[C@]2(C)C(=O)CC[C@@H]12`, in that order: 83.7% and 45%.
For `C[C@]12CCC(=O)C=C1C[C@@H](SC1CCCCC1)[C@@H]1[C@@H]2CC[C@]2(C)C(=O)CC[C@@H]12`, in that order: 32.2% and 18.5%.
On Aromatase [1], `C[C@]12CCC(=O)C=C1C[C@@H](Sc1ccc(Cl)cc1)[C@@H]1[C@@H]2CC[C@]2(C)C(=O)CC[C@@H]12` displayed an inhibition at 1.25 µM of 83.4%. The molecule also yielded an inhibition at 0.25 µM on Aromatase [2] of 56.5%.
For `C[C@]12CCC(=O)C=C1C[C@@H](Sc1cccc(N)c1)[C@@H]1[C@@H]2CC[C@]2(C)C(=O)CC[C@@H]12`, in that order: 73.3% and 39.9%.
For `C[C@]12CCC(=O)C=C1C[C@@H](SCc1ccccc1)[C@@H]1[C@@H]2CC[C@]2(C)C(=O)CC[C@@H]12`, in that order: 69.8% and 33.5%.
For `Cc1ccc(S[C@@H]2CC3=CC(=O)CC[C@]3(C)[C@H]3CC[C@]4(C)C(=O)CC[C@H]4[C@H]23)cc1`, in that order: 24.9% and 7.83%.
As to `CCN(CC)c1ccc(S[C@@H]2CC3=CC(=O)CC[C@]3(C)[C@H]3CC[C@]4(C)C(=O)CC[C@H]4[C@H]23)cc1`, at Aromatase [1], the inhibition at 1.25 µM worked out at 53.2%. On Aromatase [2], this molecule had an inhibition at 0.25 µM of 11.7%.
`COc1ccc(S[C@@H]2CC3=CC(=O)CC[C@]3(C)[C@H]3CC[C@]4(C)C(=O)CC[C@H]4[C@H]23)cc1` yielded an inhibition at 1.25 µM on Aromatase [1] of 36.7%. Also, 0.25 µM produced 7.93% inhibition at Aromatase [2].
For `C[C@]12CCC(=O)C=C1C[C@@H](Sc1ccc(Br)cc1)[C@@H]1[C@@H]2CC[C@]2(C)C(=O)CC[C@@H]12`, in that order: 80.8% and 47.3%.
For `CC(=O)c1ccc(S[C@@H]2CC3=CC(=O)CC[C@]3(C)[C@H]3CC[C@]4(C)C(=O)CC[C@H]4[C@H]23)cc1`, in that order: 84.4% and 55.7%.
For `C[C@]12CCC(=O)C=C1C[C@@H](Sc1ccccc1)[C@@H]1[C@@H]2CC[C@]2(C)C(=O)CC[C@@H]12`, in that order: 66.8% and 62.7%.

As a reminder, the inhibition is how much of the control response was suppressed. A high value points to a strong effect.
